Data taken from ChEMBL document CHEMBL1944548, “Discovery of kinase spectrum selective macrocycle (16E)-14-methyl-20-oxa-5,7,14,26-tetraazatetracyclo[19.3.1.1(2,6).1(8,12)]heptacosa-1(25),2(26),3,5,8(27),9,11,16,21,23-decaene (SB1317/TG02), a potent inhibitor of cyclin dependent kinases (CDKs), Janus kinase 2 (JAK2), and fms-like tyrosine …” (J Med Chem, 2012).
≈ marks a conversion by molar mass, not a printed value.

What was measured:
[1] = target: Tyrosine-protein kinase JAK2 (Homo sapiens, UniProt O60674); assay: Inhibition of recombinant JAK2 using poly(Glu,Ala,Tyr) as substrate after 2 hrs by luminescence assay
[2] = target: T1, Receptor-type tyrosine-protein kinase FLT3 (Homo sapiens, UniProt P36888); assay: Inhibition of recombinant Flt3 using poly(Glu,Tyr) as substrate after 2 hrs by luminescence assay
T1 sequence (P36888 whole entry): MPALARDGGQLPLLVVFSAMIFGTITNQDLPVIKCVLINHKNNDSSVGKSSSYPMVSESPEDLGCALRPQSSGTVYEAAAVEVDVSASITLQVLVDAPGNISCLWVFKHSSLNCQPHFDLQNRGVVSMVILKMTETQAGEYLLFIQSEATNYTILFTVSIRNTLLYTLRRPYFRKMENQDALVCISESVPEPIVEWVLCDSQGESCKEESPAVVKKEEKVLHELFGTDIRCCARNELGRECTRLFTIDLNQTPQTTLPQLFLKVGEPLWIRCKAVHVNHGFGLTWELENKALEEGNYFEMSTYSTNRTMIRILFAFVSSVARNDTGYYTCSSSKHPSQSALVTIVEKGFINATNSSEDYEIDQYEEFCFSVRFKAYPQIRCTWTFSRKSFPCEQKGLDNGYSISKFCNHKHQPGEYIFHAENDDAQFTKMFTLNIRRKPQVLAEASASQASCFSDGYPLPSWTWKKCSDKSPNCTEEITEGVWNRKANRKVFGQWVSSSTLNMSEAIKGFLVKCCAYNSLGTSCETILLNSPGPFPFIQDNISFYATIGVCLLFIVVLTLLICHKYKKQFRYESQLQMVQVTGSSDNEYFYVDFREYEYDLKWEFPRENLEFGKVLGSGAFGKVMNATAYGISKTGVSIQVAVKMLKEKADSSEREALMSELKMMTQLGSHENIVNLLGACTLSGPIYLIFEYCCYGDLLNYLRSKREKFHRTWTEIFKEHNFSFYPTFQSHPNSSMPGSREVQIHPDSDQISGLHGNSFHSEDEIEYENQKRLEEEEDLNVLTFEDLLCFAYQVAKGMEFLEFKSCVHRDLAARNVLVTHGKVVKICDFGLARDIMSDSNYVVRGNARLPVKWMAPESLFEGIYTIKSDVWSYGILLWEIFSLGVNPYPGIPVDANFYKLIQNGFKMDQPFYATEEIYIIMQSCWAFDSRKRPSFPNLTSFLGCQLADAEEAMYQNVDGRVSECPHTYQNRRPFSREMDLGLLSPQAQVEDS

[3] = target: Cyclin-dependent kinase 2/cyclin A (Homo sapiens, UniProt P24941); assay: Inhibition of recombinant Cdk2/cyclin A using RbING as substrate after 2 hrs by luminescence assay; type: protein-complex assay
[4] = Solubility of the compound in PBS buffer at 250 uM at pH 7 by UV spectrophotometry; type: physicochemical
[5] = Oral bioavailability in nude mouse at 50 mg/kg; type: ADME, organism-based; conditions: in vivo
[6] = Half life in human liver microsomes at 5 uM by LC-MS/MS analysis; type: ADME, Microsome
How it was run: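 5 μM with mouse, rat, dog or human liver microsomes (~0.87 mg/mL), 50 mM potassium phosphate pH 7.4, NADPH regeneration system, 37 °C.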

[7] = test system: HCT-116; assay: Antiproliferative activity against human HCT116 cells after 48 hrs; type: functional, cell-based; conditions: HCT-116, 48 h
[8] = test system: HL-60; assay: Antiproliferative activity against human HL60 cells after 48 hrs; type: functional, cell-based; conditions: HL-60, 48 h

Sequence of Tyrosine-protein kinase JAK2 (O60674 whole entry): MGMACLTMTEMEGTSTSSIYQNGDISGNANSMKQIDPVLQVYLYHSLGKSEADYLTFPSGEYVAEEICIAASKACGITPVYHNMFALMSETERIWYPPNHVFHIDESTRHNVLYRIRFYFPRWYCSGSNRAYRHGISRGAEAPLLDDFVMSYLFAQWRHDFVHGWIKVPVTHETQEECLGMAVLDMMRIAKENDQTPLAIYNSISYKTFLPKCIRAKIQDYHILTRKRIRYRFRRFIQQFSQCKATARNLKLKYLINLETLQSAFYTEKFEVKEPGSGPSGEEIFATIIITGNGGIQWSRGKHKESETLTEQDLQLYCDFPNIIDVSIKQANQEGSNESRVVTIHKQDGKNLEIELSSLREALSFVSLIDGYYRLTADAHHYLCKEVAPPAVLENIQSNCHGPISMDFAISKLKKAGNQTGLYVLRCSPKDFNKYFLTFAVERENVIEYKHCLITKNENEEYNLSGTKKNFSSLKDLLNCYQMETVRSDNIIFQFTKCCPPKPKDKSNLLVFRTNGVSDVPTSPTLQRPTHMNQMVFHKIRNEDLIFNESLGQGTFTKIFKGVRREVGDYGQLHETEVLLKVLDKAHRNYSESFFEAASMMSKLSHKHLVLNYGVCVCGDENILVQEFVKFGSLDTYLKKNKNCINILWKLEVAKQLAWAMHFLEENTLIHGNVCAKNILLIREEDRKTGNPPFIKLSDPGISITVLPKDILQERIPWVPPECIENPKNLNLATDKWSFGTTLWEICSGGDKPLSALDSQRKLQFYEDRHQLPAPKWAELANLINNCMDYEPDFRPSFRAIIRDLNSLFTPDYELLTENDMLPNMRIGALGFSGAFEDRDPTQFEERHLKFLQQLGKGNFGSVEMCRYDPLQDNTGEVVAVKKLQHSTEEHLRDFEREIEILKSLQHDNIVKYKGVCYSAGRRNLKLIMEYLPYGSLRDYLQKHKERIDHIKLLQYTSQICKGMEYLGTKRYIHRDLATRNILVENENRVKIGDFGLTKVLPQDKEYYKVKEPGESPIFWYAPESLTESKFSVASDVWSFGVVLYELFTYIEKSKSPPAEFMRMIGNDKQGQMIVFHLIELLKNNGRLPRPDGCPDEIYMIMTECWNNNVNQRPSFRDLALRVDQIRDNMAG

SMILES | IC50 [1] | IC50 [2] | IC50 [3] | solubility at 250 µM [4] | bioavailability [5] | half-life at 5 µM [6] | IC50 [7] | IC50 [8]
FC(F)(F)CN1C/C=C/CCOc2cccc(c2)-c2ccnc(n2)Nc2ccc(OCCN3CCCC3)c(c2)C1 | 220 nM | 110 nM | > 10000 nM | – | – | – | – | –
C1=C/CN(Cc2ccccn2)Cc2cccc(c2)Nc2nccc(n2)-c2cccc(c2)OCC/1 | 1350 nM | 1450 nM | 480 nM | – | – | – | – | –
Cc1cc2nc(n1)Nc1cccc(c1)CN(C)C/C=C/CCOc1cccc-2c1 | > 10000 nM | 1700 nM | 4700 nM | – | – | – | – | –
CN1CCN(CCOc2ccc3cc2CN(C)C/C=C/CCOc2cccc(c2)-c2ccnc(n2)N3)CC1 | 220 nM | 250 nM | 900 nM | – | – | – | – | –
COCCN1C/C=C/CCOc2cccc(c2)-c2ccnc(n2)Nc2cccc(c2)C1 | 1600 nM | 490 nM | 410 nM | – | – | – | – | –
O=C(N1C/C=C/CCOc2cccc(c2)-c2ccnc(n2)Nc2cccc(c2)C1)C(F)(F)F | > 10000 nM | > 10000 nM | > 10000 nM | – | – | – | – | –
C1=C/CNCc2cccc(c2)Nc2nccc(n2)-c2cccc(c2)OCC/1 | – | 110 nM | 21 nM | – | – | – | – | –
CN1C/C=C/COCc2cccc(c2)-c2ccnc(n2)Nc2cccc(c2)C1 | 1700 nM | 210 nM | 660 nM | – | – | – | – | –
CN1C/C=C/CC(=O)Nc2cccc(c2)-c2ccnc(n2)Nc2cccc(c2)C1 | > 10000 nM | 2750 nM | 4600 nM | – | – | – | – | –
CCS(=O)(=O)c1ccc2cc1CN(C)C/C=C/CCOc1cccc(c1)-c1ccnc(n1)N2 | 100 nM | 440 nM | 22 nM | – | – | – | – | –
CC(C)NCC(=O)N1C/C=C/CCOc2cccc(c2)-c2ccnc(n2)Nc2cccc(c2)C1 | – | 140 nM | 530 nM | 105 µg/mL (≈ 230 µM) | – | – | – | –
C1=C/CNc2cccc(c2)Nc2nccc(n2)-c2cccc(c2)OCC/1 | 3300 nM | 2900 nM | 150 nM | – | – | – | – | –
C1=C/CN(CC2CC2)Cc2cccc(c2)Nc2nccc(n2)-c2cccc(c2)OCC/1 | 1500 nM | 270 nM | 94 nM | – | – | – | – | –
CN1C/C=C/CCOc2cccc(c2)-c2ccnc(n2)Nc2ccc(OCC(=O)N3CCCC3)c(c2)C1 | 140 nM | 150 nM | 390 nM | – | – | – | – | –
CC(C)(C)CN1C/C=C/CCOc2cccc(c2)-c2ccnc(n2)Nc2cccc(c2)C1 | > 10000 nM | > 10000 nM | > 10000 nM | – | – | – | – | –
CN1C/C=C/CCOc2cccc(c2)-c2ccnc(n2)Nc2ccc(OC(F)(F)F)c(c2)C1 | 150 nM | 160 nM | 57 nM | – | – | – | – | –
CC(C)CN1C/C=C/CCOc2cccc(c2)-c2ccnc(n2)Nc2cccc(c2)C1 | 1500 nM | 190 nM | 200 nM | – | – | – | – | –
CN1C/C=C/CCOc2cccc(c2)-c2cc(N3CCCC3)nc(n2)Nc2cccc(c2)C1 | > 10000 nM | > 10000 nM | > 10000 nM | – | – | – | – | –
O=C1CC/C=C\COc2cccc(c2)-c2ccnc(n2)Nc2cccc(c2)N1 | 1750 nM | 1020 nM | 2600 nM | – | – | – | – | –
CN1C/C=C/CNC(=O)c2cccc(c2)-c2ccnc(n2)Nc2cccc(c2)C1 | > 10000 nM | > 10000 nM | > 10000 nM | – | – | – | – | –
COc1cc2cc(c1OCCN1CCCC1)CN(C)C/C=C/CCOc1cccc(c1)-c1ccnc(n1)N2 | 210 nM | 98 nM | 6700 nM | – | – | – | – | –
CN1C/C=C/COCc2cccc(c2)Nc2nccc(n2)-c2cccc(c2)C1 | 230 nM | 310 nM | 99 nM | – | – | – | – | –
OCCN1C/C=C/CCOc2cccc(c2)-c2ccnc(n2)Nc2cccc(c2)C1 | – | 350 nM | 100 nM | – | – | – | – | –
COc1ccc2cc1OCC/C=C/CN(C)Cc1cccc(c1)Nc1nccc-2n1 | 510 nM | 310 nM | 2300 nM | – | – | – | – | –

Now those with a lower IC50 [2], led by results:

IC50 [1] | IC50 [2] | IC50 [3] | solubility at 250 µM [4] | bioavailability [5] | half-life at 5 µM [6] | IC50 [7] | IC50 [8] | SMILES
62 nM | 45 nM | 260 nM | 146 µg/mL (≈ 292 µM) | – | – | – | – | CN1C/C=C/CCOc2cccc(c2)-c2ccnc(n2)Nc2ccc(OCCN3CCCCC3)c(c2)C1
150 nM | 29 nM | 310 nM | – | – | – | – | – | N#CCN1C/C=C/CCOc2cccc(c2)-c2ccnc(n2)Nc2ccc(OCCN3CCCC3)c(c2)C1
90 nM | 42 nM | – | – | – | – | – | – | C1=C/CN(C2CC2)Cc2cccc(c2)Nc2nccc(n2)-c2cccc(c2)OCC/1
160 nM | 22 nM | 9 nM | – | – | – | – | – | CN1C/C=C/CCOc2cc(F)cc(c2)-c2ccnc(n2)Nc2cccc(c2)C1
44 nM | 37 nM | 87 nM | – | – | – | – | – | CN1C/C=C/CCOc2cccc(c2)-c2ccnc(n2)Nc2cc(cc(NC(=O)N3CCOCC3)c2)C1
50 nM | 19 nM | 7 nM | – | – | – | – | – | CN1C/C=C/CCOc2cccc(c2)-c2ccnc(n2)Nc2cc(N)cc(c2)C1
110 nM | 93 nM | 170 nM | – | – | – | – | – | CCS(=O)(=O)CCOc1ccc2cc1CN(C)C/C=C/CCOc1cccc(c1)-c1ccnc(n1)N2
280 nM | 66 nM | 77 nM | – | – | – | – | – | COc1ccc2cc1CN(C)C/C=C/CCOc1cccc(c1)-c1ccnc(n1)N2
50 nM | 19 nM | 8 nM | – | – | – | – | – | CN1C/C=C/CCOc2cccc(c2)-c2ccnc(n2)Nc2cc(cc(NC(=O)C(F)(F)F)c2)C1
48 nM | 30 nM | 300 nM | 150 µg/mL (≈ 308 µM) | 5% | – | – | – | CCN(CC)CCOc1ccc2cc1CN(C)C/C=C/CCOc1cccc(c1)-c1ccnc(n1)N2
56 nM | 35 nM | 250 nM | 150 µg/mL (≈ 309 µM) | – | – | – | – | CN1C/C=C/CCOc2cccc(c2)-c2ccnc(n2)Nc2ccc(OCCN3CCCC3)c(c2)C1
82 nM | 77 nM | 24 nM | – | – | – | – | – | CN1C/C=C/CCOc2cccc(c2)-c2ccnc(n2)Nc2ccc(Cl)c(c2)C1
62 nM | 25 nM | 110 nM | – | – | – | – | – | COCCOc1ccc2cc1CN(C)C/C=C/CCOc1cccc(c1)-c1ccnc(n1)N2
49 nM | 71 nM | 74 nM | 147 µg/mL (≈ 321 µM) | – | 21 min | 410 nM | 76 nM | CN1C/C=C/CCOc2cccc(c2)-c2ccnc(n2)Nc2ccc(N3CCOCC3)c(c2)C1
120 nM | 40 nM | 300 nM | 154 µg/mL (≈ 307 µM) | – | – | – | – | CN1C/C=C/CCOc2cccc(c2)-c2ccnc(n2)Nc2ccc(OCCN3CCOCC3)c(c2)C1
